# Compound activity as filed in PubChem BioAssay.
# An excerpt weighted towards active compounds, which were near 1.9% of everything screened.
# M4 PAM – positive allosteric modulators of human muscarinic M4 receptor. P08173. CHO-K1 hM4/Gqi5, Fluo-8 calcium fluorescence, ACh EC20; 0% = ACh EC20, 100% = maximal ACh. activation, % at 3 µM. 0.4% of 360,000 active;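 active = activation above its plate's cutoff, the mean activation of sample wells plus 3 SD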
# Target sequence (P08173 whole entry, looked up): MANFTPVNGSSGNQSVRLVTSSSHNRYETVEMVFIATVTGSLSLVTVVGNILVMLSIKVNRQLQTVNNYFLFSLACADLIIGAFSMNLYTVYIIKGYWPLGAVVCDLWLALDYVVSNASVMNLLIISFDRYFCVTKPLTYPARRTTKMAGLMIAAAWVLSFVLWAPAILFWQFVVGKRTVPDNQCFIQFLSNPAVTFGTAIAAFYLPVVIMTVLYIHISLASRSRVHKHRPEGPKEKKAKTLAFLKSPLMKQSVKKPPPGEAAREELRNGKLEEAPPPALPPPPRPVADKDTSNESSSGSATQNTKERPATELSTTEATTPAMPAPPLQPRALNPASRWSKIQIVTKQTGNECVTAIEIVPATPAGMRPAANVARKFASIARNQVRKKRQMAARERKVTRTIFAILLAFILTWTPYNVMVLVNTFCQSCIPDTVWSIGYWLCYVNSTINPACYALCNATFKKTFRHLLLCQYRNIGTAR
# CHRM4 antagonist – antagonists of human muscarinic M4 receptor (CHRM4). CHO-hM4 cells, ACh EC80, Fluo-8 calcium fluorescence. inhibition, % at 3 µM. 0.73% of 360,000 active. AID 624125;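 active = inhibition above its plate's cutoff, the mean inhibition of sample wells plus 3 SD, cut at about 27% in these data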;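 also: 0% = acetylcholine EC80 with DMSO and 100% = DMSO without agonist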
# CHRM5 antagonist – CHRM5 antagonism in calcium assay. P08912. CHO-hM5 cells, Fluo-8 calcium fluorescence, ACh EC80. inhibition, % at 3 µM. 0.59% of 360,000 active;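 active = inhibition above a per-plate cutoff, the mean of that plate's test compounds plus 3 SD, cut at about 27% in these data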;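 also: 0% = acetylcholine EC80 with DMSO and 100% = DMSO without agonist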
# CHRM4 agonist – CHRM4 agonism in calcium assay; CHO-K1 hM4/Gqi5, Fluo-8 calcium fluorescence; vehicle 0%, full acetylcholine response 100%; P08173; 0.14% of 360,000 active; activation, % at 3 µM;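 active = activation above the run mean over all test wells plus 3 SD, cut at about 32% in these data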;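 also: peak over basal fluorescence ratio per well then scaled between controls; 0% = DMSO wells and 100% = acetylcholine at EC100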
# M5 PAM – CHRM5 positive allosteric modulation; activation, % at 3 µM; AID 624038; P08912; 0.3% of 360,000 active; CHO-K1 hM5, Fluo-8 calcium, ACh EC20 PAM; 0% = ACh EC20, 100% = ACh EC100;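 active = activation above the run cutoff, the mean activation of all test compounds plus 3 SD, cut at about 18% in these data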
#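 Test system: CHO-K1 hM5 cells / Doses: single-point, 3 µM nominal / Times: Post-acetylcholine fluorescence recording 140 s / Technique: Fluo-8 calcium fluorescence / Measure: Max/basal fluorescence ratio as % of EC20–EC100 ACh window / Benchmarks: low control EC20 acetylcholine (0%), high control EC100 acetylcholine (100%) / Replicates: one well per compound, no replicates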
# CHRM5 agonist – CHRM5 agonism in calcium assay | CHO-K1 hM5 cells, Fluo-8 calcium fluorescence; 0% DMSO wells, 100% maximal acetylcholine response | 0.19% of 360,000 active | P08912 | activation, % at 3 µM;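 active = activation above the run's mean over test compounds plus 3 SD, cut at about 23% in these data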;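 also: signal is peak over basal fluorescence ratio across the kinetic read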
# * marks the source's active call; other numbers are inactive results.
SMILES,M4 PAM,CHRM4 antagonist,CHRM5 antagonist,CHRM4 agonist,M5 PAM,CHRM5 agonist
COC(=O)c1ccc(/C(O)=C(\C#N)c2nc3ccccc3s2)cc1,-3,0,0,9,0,9
CC(=O)c1cccc(S(=O)(=O)N2CCC(C(=O)O)CC2)c1,-9,-6,-8,1,5,1
CCC1Sc2ccc(S(=O)(=O)Nc3ccc(OC)c(OC)c3)cc2NC1=O (stereo not given),-5,6,31*,16,-15,3
CC(C(=O)NC1CCCC1)n1c(C2CC2)nc2ccccc21 (stereo not given),0,-4,7,0,-3,-6
COc1cc2c(cc1OCc1ccccc1)/C(=C/C(=O)OCc1ccccc1)OC2,12,-12,8,-1,-8,-1
O=C(CCCN1C(=O)/C(=C\c2cccs2)SC1=S)Nc1cccc(C(=O)O)c1,21*,-20,-5,1,0,-2
NC(=O)c1nsc(C(=O)N(c2ccc3c(c2)OCO3)C(C(=O)NCC2CCCO2)c2ccc(F)cc2)c1N (stereo not given),24*,20,22,15,19*,1
Cc1ccccc1S(=O)(=O)NC(=O)C1(C)CCN1C(=O)C1CCCCC1 (stereo not given),5,-18,-2,1,-2,0
C[C@@H](NC(=O)c1nc[nH]c1C(=O)OCc1ccccc1)c1ccccc1,0,-2,20,2,-4,2
C[C@H]1CN([C@@H](C)CO)C(=O)c2cc(Br)cnc2O[C@H]1CN(C)S(=O)(=O)c1ccccc1F,6,-10,-14,2,6,2
COc1cccc(C(NC(C)=O)c2nc(-c3cccc(O)c3)cs2)c1 (stereo not given),12,-12,6,2,-5,1
COc1cc(N=C2C(=O)N3c4c(cccc42)C(C)=CC3(C)C)cc(OC)c1,10,-17,-11,2,4,27*
COc1cc(Cl)cc2c1Sc1ccccc1/C2=C/CCN(C)C,-14,19,36*,2,-29,-12
COc1cccc(CN2CCC(C(=O)NC(C)c3cccc4ccccc34)CC2)c1 (stereo not given),-6,-4,-9,5,-3,0
CCCCCCCN1C(N(C)C)=NC[C@@H]1Cc1ccccc1,-14,32*,9,3,-2,-11
N#Cc1ccc(NC(=O)Nc2cccc(C#N)c2)cc1,-12,8,32*,26,-17,12
O=C(NCc1ccc(Cl)c(Cl)c1)c1cc(C2CCCCN2C(=O)c2ccccn2)on1 (stereo not given),0,-8,2,1,1,-1
CCn1cc(C(=O)N(C)c2ccc(OC)cc2OC)c2cc(OC)c(OC)cc2c1=O,14*,-27,0,2,11,-4
Cc1cccnc1C(NC(=O)C1CCN(Cc2cn(C)c3ccccc23)CC1)c1ccc(Cl)cc1 (stereo not given),-4,8,8,23,-4,2
CCCn1c(-c2ccncc2)n[nH]c1=S,7,-4,-1,2,22*,1
Cc1cc(OCc2cc(C(=O)N3CCN(CC4CC4)CC3)no2)cc(C)c1Cl,-8,-6,-3,6,-8,-5
Cn1c(N)c(C(=O)COC(=O)/C=C/c2ccc(Cl)cc2Cl)c(=O)n(C)c1=O,-1,10,-1,1,-2,1
CC1=CNC(=O)CC(C)(C)C1,18,-9,-1,2,-5,0
Cc1cccc(OCc2n(CC(=O)OC3CC(C)CCC3C(C)C)c3ccccc3[n+]2C)c1 (stereo not given),-17,39*,40*,3,-20,-9
C/C=C(\C)C(=O)OC1[C@H](OC(C)=O)C2(CO)C(CC1(C)C)C1=CCC3C4(C)CCC(O[C@@H]5O[C@H](C(=O)O)[C@@H](O[C@@H]6O[C@H](CO)[C@@H](O)[C@H](O)[C@H]6O)[C@H](O)[C@H]5O[C@H]5O[C@H](CO)[C@@H](O)[C@H](O)[C@H]5O)[C@](C)(CO)C4CCC3(C)[C@]1(C)C[C@H]2O (stereo not given in full),-19,91*,82*,133*,-26,92*
SMILES,M4 PAM,CHRM4 antagonist,CHRM5 antagonist,CHRM4 agonist,M5 PAM,CHRM5 agonist
OC(C#CCN1CCCC1)(c1ccccc1)c1cccc(F)c1 (stereo not given),-16,94*,98*,2,-19,-8
COC(=O)c1cccc(OCCCN2CCC(C(O)(c3ccccc3)c3ccccc3)CC2)c1,-10,13,4,16,-16,-2
CCc1nc2ccc(C(=O)N(CC)CCN(C)C)cn2c1N(C)C(=O)C1CCCCC1,7,-11,-7,0,3,1
Cc1ccc(CNc2nc(NCc3ccccc3)nc3ccsc23)c(C)c1,-13,28*,28*,22,-18,9
CCCc1nc2cc(C)c(Br)c(C)n2c1Cc1ccsc1,-7,-6,9,0,-12,-2
COc1cc(CCCN2C(N)=NC[C@H]2Cc2ccc(O)cc2)cc(OC)c1OC,14,-9,-7,0,18*,-2
CCCCN(C(=O)C(C)N1C(=O)c2ccccc2C1=O)c1c(N)n(CCCC)c(=O)[nH]c1=O (stereo not given),7,4,4,0,-3,1
CCN(CC)C(=O)C1CCN(Cc2ccc(Br)cc2)CC1,23,32*,0,2,10,-3
COc1ccc(Cl)cc1N1CC(c2nc3ccccc3[nH]2)CC1=O (stereo not given),2,-8,-1,7,-3,3
CC(C)(C)OC(=O)NCCCCCc1cn(CC(=O)NCCCCCCCCCCC(=O)N2CCN(C(=O)OC(C)(C)C)CC2)nn1,0,2,12,6,-9,6
CC(=C/c1ccccc1)/C=N/NC(=O)c1cccs1,-1,-3,3,-1,-5,-5
O=C(Nc1ccc2c(c1)OCCO2)C(c1ccnc2ccccc12)N1CCN(c2ccc(F)cc2)CC1 (stereo not given),-2,-2,-4,2,19*,21
CCN(CCCNC(=O)CNC(=O)c1nn(-c2ccc(OC)cc2)c(=O)c2ccccc12)c1cccc(C)c1,-24,12,29*,11,-11,-4
CCCCCCC[N+](CC)(CC)CCCCc1ccc(Cl)cc1,-14,38*,22,0,-18,-2
COc1ccc(CNC[C@@H](CCCCN(C)Cc2ccc(OC)cc2)N2C[C@H](c3ccccc3)N(CCc3ccc(Cl)c(Cl)c3)C(=O)C2=O)cc1,3,21,14,60*,-3,-3
COc1ccc(NC(=O)[C@@H]2O[C@H](CO)[C@H](O)[C@H](O)[C@H]2O)cc1F,-2,7,-2,0,1,0
CN(CC(=O)Nc1ccc(C#N)cc1)CC(=O)Nc1ccc(N2CCOCC2)cc1,-4,1,4,2,-2,1
Clc1ccc2c(c1)-c1[nH]ncc1CS2,3,-3,1,0,-1,-1
